# This is a sample that favours compounds with a hit; in the whole collection about 2.5% have one here.
# NadD inh – inhibitors of S. aureus NadD, primary screen, biochemical, colorimetric, uHTS; actives 0.78% (n = 360,000); inhibition, % at 20 µM; Nicotinate-nucleotide adenylyltransferase NadD (Staphylococcus aureus N315); purified NadD enzyme, colorimetric absorbance read-out; in the data active means inhibition above about 26%
# SENP1 FRET inh – human SENP1 catalytic domain inhibitors, primary screen, biochemical, FRET, uHTS. actives 0.21% (n = 360,000). inhibition, % at 10 µM. recombinant SENP1 catalytic domain, CyPet-SUMO1-YPet FRET cleavage. AID 624204, 2012;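 active means inhibition at least 30% at 10 µM, raw YFP signal under a set limit, fluorescence ratio 0.5 to 1.5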;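 further: 0% = enzyme with DMSO and 100% = no enzyme wells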
# Target sequence (Q9P0U3 419-644 limits assumed): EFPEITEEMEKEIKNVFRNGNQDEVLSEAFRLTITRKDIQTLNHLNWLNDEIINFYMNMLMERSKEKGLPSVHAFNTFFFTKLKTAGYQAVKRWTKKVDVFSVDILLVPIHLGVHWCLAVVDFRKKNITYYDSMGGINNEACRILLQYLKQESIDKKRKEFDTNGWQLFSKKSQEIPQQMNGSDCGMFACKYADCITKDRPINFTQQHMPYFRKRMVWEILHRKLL
#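 Assay system – human recombinant His6-tagged SENP1 catalytic domain enzyme · Input – SENP1 enzyme, 20 pM final · Buffer or medium – Tris pH 8 buffer plus EDTA, NaCl, BME, BSA, NP40, catalase · Schedule – 50 min reaction at room temperature · Technique – FRET read of cyan and yellow fluorescence · Control set – no-enzyme wells low, DMSO-plus-enzyme wells high control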
# GRK2 inh – compounds blocking aptamer binding on GRK2 – biochemical, human GRK2, bead flow cytometry, HTS, primary screen; inhibition of aptamer binding, % at 10 µM; FAM-aptamer displacement from GRK2; actives 0.59% (n = 330,000);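 active means inhibition of aptamer binding above 40%, roughly 3 SD of noise, on plates passing a quality check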;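 further: median bead fluorescence of bound FAM aptamer so fluorescent compounds give negative values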
# Beta2AR agonist – beta2AR agonists driving receptor internalization, primary screen, cell-based, FAP fluorogen, flow cytometry | Beta-2 adrenergic receptor (Homo sapiens), P07550 | Am2.2-beta2AR cells | response, % (concentration not given with the values) | actives 0.43% (n = 340,000) | AID 504454, 2011;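 active means response above a set limit, near 3 SD of response in nonfluorescent compounds, cut at about 42% in these data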
# ABHD5-PLIN5 inh – ABHD5-PLIN5 interaction inhibitors, primary screen, cell lysate, split luciferase complementation, luminescence; Split G. princeps luciferase complementation, 4 h; inhibition, % at 4 µM; actives 0.78% (n = 360,000); AID 602281, 2012;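 active means inhibition above the mean inhibition across every tested compound plus 3 SD, cut at about 22% in these data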;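 further: 0% = DMSO only wells and the 100% control is not disclosed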
# GRK2 CP1 – GRK2 aptamer-displacing inhibitors, retest, confirmation, biochemical, cherry pick 1, bead flow cytometry; shares compounds with GRK2 inh; bead-bound GRK2, FAM-aptamer displacement; aptamer displacement, % at 10 µM; actives 4% (n = 2,000); AID 504451, 2011;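 active means aptamer displacement above 40%, near three times the noise of non-fluorescent compounds, on plates passing quality checks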;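 further: negative values mostly reflect intrinsic compound fluorescence rather than true enhancement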
# FAM quench CP1 – aptamer fluorescence quenching in GRK2 counter-screen; Carboxyfluorescein RNA aptamer on beads, flow cytometry quenching; stronger effect = lower value; 2,000 tested, under 10 active; shares compounds with GRK2 inh; fluorescence response (% of DMSO), % at 10 µM;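 active means compounds that quench the bead-bound fluorescent RNA probe, cutting fluorescence to under half of the solvent control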;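 further: counterscreen run without GRK2 so only probe quenching by compound is measured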
# Active calls of the source: *; · = no result shown.
SMILES,NadD inh,SENP1 FRET inh,GRK2 inh,Beta2AR agonist,ABHD5-PLIN5 inh,GRK2 CP1,FAM quench CP1
C[C@@H]1CCCCO[C@@H](CN(C)C(=O)Cc2ccccc2)[C@@H](C)CN([C@H](C)CO)C(=O)c2cc(NC(=O)C3CCCCC3)ccc2O1,3,0,·,·,-1,·,·
CCN1c2ccccc2S(=O)(=O)c2ccccc21,-4,-5,3,-3,1,·,·
COC(=O)c1c(C)[nH]c(C(=O)/C=C/c2ccccc2F)c1C,-2,-5,1,2,3,·,·
Cc1cc2cc(CCNS(=O)(=O)c3ccc(F)cc3)c(=O)[nH]c2cc1C,4,-4,0,18,2,·,·
O=C(N/N=C/c1ccc(Br)s1)c1ccc([N+](=O)[O-])cc1,-4,6,78*,-1,-1,-26,99
CC(Oc1ccccc1F)C(=O)NNC(=O)CC(C)c1ccccc1 (centres undefined),-3,1,0,-7,1,·,·
CCCCn1c(N)c(N(CCOC)C(=O)c2ccc(C)c(S(=O)(=O)N3CCCCC3)c2)c(=O)[nH]c1=O,2,-2,0,7,0,·,·
CCOc1ccccc1C(=O)N[C@H](C(=O)Nc1ccc(OC)c(S(=O)(=O)N2CCOCC2)c1)C(C)C,4,3,0,-7,2,·,·
COc1ccc(Cl)cc1S(=O)(=O)NCc1nc2nc(C)cc(C)n2n1,-4,0,4,-15,-4,·,·
COc1cc(C(C[N+](=O)[O-])c2c(C)[nH]c3ccccc23)ccc1O (centres undefined),-5,-18,1,8,2,·,·
Nc1nc(NCCO)nc(NCc2ccccc2)c1[N+](=O)[O-],-9,1,97*,-2,0,4,96
O=C(COC(=O)C1C2CC3OC(=O)C1C3C2)Nc1cccc(C(F)(F)F)c1 (centres undefined),-6,4,0,-7,3,·,·
COc1ccc(/C=C/C(=O)c2cccc(-n3cnnn3)c2)cc1O,-8,-1,98*,6,11,0,100
CCN(CC)c1ccc(NC(=O)c2cc3c(OC)cccc3[nH]2)cc1,-2,-26,12,19,-16,1,94
CCN(CC)S(=O)(=O)c1ccc(N2CCOCC2)c(NC(=O)COc2ccccc2C)c1,-4,3,74*,-5,-5,-1,100
Cc1oc(-c2ccc(Cl)cc2)nc1CN1CCCC(C(=O)NCCCN2CCOCC2)C1 (centres undefined),-8,-1,0,8,5,·,·
CCNc1nc(SCC(=O)Nc2ccc(Cl)c(Cl)c2)nc(N(C)C)n1,1,1,45*,-8,-10,0,105
CCOc1ccc2c(c1)S/C(=C\c1cccs1)C(=O)N2,-6,-3,3,-10,-2,·,·
O=C(CC1c2cc(F)ccc2C=C(c2ccsc2)N1c1ccc(C#CCCO)cc1)c1ccco1 (centres undefined),27,1,·,·,8,·,·
COc1cc(Br)c(CC(=O)NC2CC2)cc1OC,3,-1,0,6,2,·,·
Cc1ccc(CN2CCN(Cc3cnc(N4CCOCC4)s3)CC2CCO)o1 (centres undefined),-2,-1,72*,1,-1,2,95
O=S1(=O)NC(C2CC2c2ccccc2)CCO1 (centres undefined),-3,2,0,0,5,·,·
COC(=O)c1cc(S(=O)(=O)N2CCN(Cc3ccccc3)CC2)c[nH]1,-4,1,0,2,5,·,·
COc1cccc(C2(O)CCN(C(=O)C(C)C)CC2)c1,-4,0,55*,4,1,1,100
CC(OC(=O)c1cccc(-n2cnnn2)c1)C(=O)Nc1ccc(F)cc1Cl (centres undefined),-2,-1,1,2,-3,·,·
SMILES,NadD inh,SENP1 FRET inh,GRK2 inh,Beta2AR agonist,ABHD5-PLIN5 inh,GRK2 CP1,FAM quench CP1
COc1ccc(O)c(CN2CCN(CCCc3ccccc3)C(CCO)C2)c1 (centres undefined),7,-1,0,12,8,·,·
COc1cccc(CN(C)C(=O)c2ccccc2Sc2ccccc2C#N)c1OC,-5,1,3,-2,-1,·,·
Cc1onc(-c2ccccc2)c1C(=O)n1cc(Br)cn1,2,5,69*,-16,-6,0,97
COc1cccc(N2CCN(c3nc(-c4ccccc4C)cc(=O)[nH]3)CC2)c1,-5,2,0,-7,-4,·,·
CCn1c(-c2csc3ccccc23)n[nH]c1=S,1,0,0,-3,-10,·,·
C/C=C(\C)CN1CCC(Oc2cc(C(=O)NC3CC3)ccc2OC)CC1,2,-4,3,-1,-4,·,·
CC(C)(C)n1cnc2cc(NCc3ccccc3O)ccc21,-6,0,27,6,-5,1,102
CCC1Nc2ncnc(N3CCc4ccccc4C3)c2N(Cc2ccc(Cl)cc2)C1=O (centres undefined),27,-16,2,7,1,·,·
Cn1cnc(Sc2ncnc3nc[nH]c23)c1[N+](=O)[O-],-6,-1,96*,-11,-1,-1,94
Cc1ccc(C(=O)Nc2cccc(C(=O)NCc3ccccc3)c2)o1,-2,2,0,-4,6,-21,98
CCCCn1c(SCC(=O)NCc2ccco2)nnc1-c1ccco1,-8,0,1,0,3,·,·
O=C(Nc1ccc(Oc2ccccc2)cc1)c1csc([C@@H]2O[C@H](CO)[C@H](O)[C@H](O)[C@H]2O)n1,-2,4,·,·,-5,·,·
COc1ccc([C@H]2Cc3cccc(O)c3C(=O)O2)cc1O,-3,0,85*,7,3,-2,104
CCCn1nnnc1NCc1c(F)cccc1Cl,3,-1,100*,-4,-10,10,97
CC(OC(=O)Cc1c[nH]c2ccccc12)C(=O)N(C)c1ccccc1 (centres undefined),-6,3,9,-10,10,-1,96
CC(C)C(OC(=O)CN1C(=O)c2ccccc2C1=O)C(=O)NC1CCCC1 (centres undefined),-6,0,0,8,4,·,·
O=S(=O)(NCc1ccc(F)cc1)c1ccc(-c2cnc(C3CC3)o2)cc1,-6,2,51*,2,-6,6,99

# High-throughput results: PubChem BioAssay, several laboratories
